Test results from ChEMBL document CHEMBL1933058, “5-(2-amino-pyrimidin-4-yl)-1H-pyrrole and 2-(2-amino-pyrimidin-4-yl)-1,5,6,7-tetrahydro-pyrrolo[3,2-c]pyridin-4-one derivatives as new classes of selective and orally available Polo-like kinase 1 inhibitors” (Bioorg Med Chem Lett, 2012).
In brackets after ≈: the same amount, converted by molar mass. Activity calls are given as the source filed them. The calls are words filed in the database; no cut-off is given here.

Tests used:
[1] = target: Cyclin-dependent kinase 5 activator 1 (Homo sapiens, UniProt Q15078); test: Inhibition of CDK5/P25
Sequence of Cyclin-dependent kinase 5 activator 1 (Q15078 whole entry): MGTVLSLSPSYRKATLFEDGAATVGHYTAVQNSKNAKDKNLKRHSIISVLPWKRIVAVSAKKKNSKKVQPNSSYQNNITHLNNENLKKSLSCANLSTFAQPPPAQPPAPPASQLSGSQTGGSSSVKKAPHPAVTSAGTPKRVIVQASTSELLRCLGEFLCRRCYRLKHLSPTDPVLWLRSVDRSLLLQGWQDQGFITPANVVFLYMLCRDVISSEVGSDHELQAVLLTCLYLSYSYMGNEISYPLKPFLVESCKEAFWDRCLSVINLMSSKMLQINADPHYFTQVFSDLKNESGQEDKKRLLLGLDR

[2] = target: Fibroblast growth factor receptor 1 (Homo sapiens, UniProt P11362); test: Inhibition of FGFR1
A2780 [3] = test: Cell cycle arrest in human A2780 cells assessed as reduction of phospho Ser46 TCTP level at 0.05 to 5 uM after 1 hr by Western blotting analysis; assay type: functional, cell-based
Method in brief: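 A2780 cells got 1 h exposure at 0.05, 0.5 and 5 µM, with nocodazole-treated cells as comparator. Western blot was used to probe the PLK1 substrate marker pSer46 TCTP and the mitotic marker pSer10 histone H3.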

[4] = target: Protein-tyrosine kinase 6 (Homo sapiens, UniProt Q13882); test: Inhibition of BRK
Sequence of Protein-tyrosine kinase 6 (Q13882 whole entry): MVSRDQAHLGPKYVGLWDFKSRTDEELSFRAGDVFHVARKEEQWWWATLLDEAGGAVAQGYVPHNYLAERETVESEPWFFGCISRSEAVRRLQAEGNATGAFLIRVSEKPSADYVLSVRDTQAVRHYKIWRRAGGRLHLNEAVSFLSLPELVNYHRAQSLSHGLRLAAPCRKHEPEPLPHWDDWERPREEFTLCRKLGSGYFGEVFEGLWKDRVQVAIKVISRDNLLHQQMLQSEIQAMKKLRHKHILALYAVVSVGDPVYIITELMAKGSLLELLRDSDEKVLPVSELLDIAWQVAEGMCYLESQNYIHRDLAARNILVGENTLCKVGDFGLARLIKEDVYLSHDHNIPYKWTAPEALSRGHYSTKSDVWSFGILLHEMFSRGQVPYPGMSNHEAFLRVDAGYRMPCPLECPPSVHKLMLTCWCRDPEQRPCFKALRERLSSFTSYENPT

[5] = AUC (0 to infinity) in Nu/Nu Balb Harlan mouse at 10 mg/kg, po; assay type: ADME, organism-based; parameters: time infinity, dose 10 mg/kg, route oral; conditions: plasma
[6] = Inhibition of NIM
[7] = Apparent permeability of the compound by PAMPA; assay type: ADME
[8] = Oral bioavailability in Nu/Nu Balb Harlan mouse at 10 mg/kg; assay type: ADME, organism-based; conditions: in vivo
K562 = test: Antiproliferative activity against human K562 cells; assay type: functional, cell-based
[9] = target: Cell division cycle 7-related protein kinase (Homo sapiens, UniProt O00311); test: Inhibition of CDC7
[10] = Terminal half life in Nu/Nu Balb Harlan mouse at 10 mg/kg, po; assay type: ADME, organism-based; parameters: dose 10 mg/kg, route oral; conditions: in vivo, read-out: beta t1/2 (converted)
[11] = Volume of distribution at steady state in Nu/Nu Balb Harlan mouse at 10 mg/kg, iv; assay type: ADME, organism-based; parameters: dose 10 mg/kg, route intravenous; conditions: in vivo, read-out: Vdss
Aurora kinase B = Aurora kinase B (Homo sapiens, UniProt Q96GD4); test: Inhibition of Aurora-B
MDA-MB-468 = test: Antiproliferative activity against human MDA-MB-468 cells; assay type: functional, cell-based
HCT-116 = test: Antiproliferative activity against human HCT116 cells; assay type: functional, cell-based
[12] = target: RAC-alpha serine/threonine-protein kinase (Homo sapiens, UniProt P31749); test: Inhibition of AKT1
[13] = Intrinsic clearance in human liver microsomes at 1 uM; assay type: ADME, Microsome; conditions: read-out: CLH
A2780 [14] = test: Cell cycle arrest in human A2780 cells assessed as induction of phospho Thr199 nucleophosmin level after 24 hrs by Western blotting analysis; assay type: functional, cell-based
Method in brief: (§1)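 A2780 cells were treated for 24 h at 0.05, 0.5 and 5 µM, with nocodazole as positive control. Lysates were immunoblotted for pSer10 histone H3, pThr199 nucleophosmin, cyclin B1, cyclin A, PARP cleavage and caspase 3 activation.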

Aurora kinase A = target: T1, Aurora kinase A (Homo sapiens, UniProt O14965); test: Inhibition of Aurora-A
T1 sequence (O14965 whole entry): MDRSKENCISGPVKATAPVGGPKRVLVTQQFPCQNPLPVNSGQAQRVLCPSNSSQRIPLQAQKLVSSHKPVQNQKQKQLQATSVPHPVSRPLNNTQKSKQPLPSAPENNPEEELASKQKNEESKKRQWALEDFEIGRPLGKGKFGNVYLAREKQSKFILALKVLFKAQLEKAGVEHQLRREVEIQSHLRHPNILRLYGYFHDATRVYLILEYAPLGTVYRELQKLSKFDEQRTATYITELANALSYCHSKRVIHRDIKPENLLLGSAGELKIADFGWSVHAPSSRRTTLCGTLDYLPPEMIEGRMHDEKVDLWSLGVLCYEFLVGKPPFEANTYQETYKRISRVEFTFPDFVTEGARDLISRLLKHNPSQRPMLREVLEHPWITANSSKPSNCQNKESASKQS

A2780 [15] = test: Cell cycle arrest in human A2780 cells assessed as accumulation at G2/M phase at 0.05 to 5 uM after 24 hrs by FACS analysis; assay type: functional, cell-based
Method in brief: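 A2780 cells were exposed for 24 h to 0.05, 0.5 or 5 µM. Cell-cycle distribution was read by flow cytometry (FACS), scoring G2-M accumulation. Nocodazole-treated cells served as positive control.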

[16] = Inhibition of PDGFR
[17] = target: Proto-oncogene tyrosine-protein kinase receptor Ret (Homo sapiens, UniProt P07949); test: Inhibition of RET
[18] = target: Protein kinase C beta type (Homo sapiens, UniProt P05771); test: Inhibition of PKCbeta
[19] = target: Insulin-like growth factor 1 receptor (Homo sapiens, UniProt P08069); test: Inhibition of IGFR1
[20] = Clearance in Nu/Nu Balb Harlan mouse at 10 mg/kg, iv; assay type: ADME, organism-based; parameters: dose 10 mg/kg, route intravenous; conditions: in vivo
Method in brief: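 Male Balb Nu/Nu mice (Harlan) received a single 10 mg/kg intravenous dose, n = 3 animals per study. Vehicle was either trifluoroacetate salt in dextrose or free base in 50% PEG 400/glucosate, depending on compound. Parameters were reported as mean ± standard deviation.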

[21] = Solubility of the compound at pH 7; assay type: physicochemical; conditions: buffer
A2780 [22] = test: Induction of apoptosis in human A2780 cells assessed as PARP cleavage at 5 uM after 24 hrs by Western blotting analysis; assay type: functional, cell-based; method in brief: as §1
[23] = Cmax in Nu/Nu Balb Harlan mouse at 10 mg/kg, po; assay type: ADME, organism-based; parameters: dose 10 mg/kg, route oral; conditions: in vivo
[24] = target: Serine/threonine-protein kinase PLK3 (Homo sapiens, UniProt Q9H4B4); test: Inhibition of PLK3
[25] = target: MAP kinase-activated protein kinase 2 (Homo sapiens, UniProt P49137); test: Inhibition of MAP-KAPK2
[26] = target: Serine/threonine-protein kinase Chk1 (Homo sapiens, UniProt O14757); test: Inhibition of CHK1
[27] = target: Mast/stem cell growth factor receptor Kit (Homo sapiens, UniProt P10721); test: Inhibition of KIT
A2780 [28] = test: Antiproliferative activity against human A2780 cells; assay type: functional, cell-based
[29] = target: Epidermal growth factor receptor (Homo sapiens, UniProt P04626+P00533+Q15303+P21860); test: Inhibition of EGFR1; assay type: protein assay
[30] = target: Tyrosine-protein kinase ABL1 (Homo sapiens, UniProt P00519); test: Inhibition of c-ABL
[31] = target: Mitogen-activated protein kinase 1 (Homo sapiens, UniProt P28482); test: Inhibition of ERK2
Sequence of Mitogen-activated protein kinase 1 (P28482 whole entry): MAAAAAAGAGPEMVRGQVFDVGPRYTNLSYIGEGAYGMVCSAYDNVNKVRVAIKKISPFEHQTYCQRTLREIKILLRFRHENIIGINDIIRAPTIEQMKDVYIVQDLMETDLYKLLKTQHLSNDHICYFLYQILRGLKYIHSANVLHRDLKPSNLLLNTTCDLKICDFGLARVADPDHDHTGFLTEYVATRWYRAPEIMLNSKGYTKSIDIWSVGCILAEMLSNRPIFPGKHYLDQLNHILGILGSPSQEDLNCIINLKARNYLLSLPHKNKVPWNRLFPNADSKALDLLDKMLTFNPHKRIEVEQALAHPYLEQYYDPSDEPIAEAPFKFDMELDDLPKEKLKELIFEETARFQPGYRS

[32] = target: Tyrosine-protein kinase JAK2 (Homo sapiens, UniProt O60674); test: Inhibition of JAK2
Sequence of Tyrosine-protein kinase JAK2 (O60674 whole entry): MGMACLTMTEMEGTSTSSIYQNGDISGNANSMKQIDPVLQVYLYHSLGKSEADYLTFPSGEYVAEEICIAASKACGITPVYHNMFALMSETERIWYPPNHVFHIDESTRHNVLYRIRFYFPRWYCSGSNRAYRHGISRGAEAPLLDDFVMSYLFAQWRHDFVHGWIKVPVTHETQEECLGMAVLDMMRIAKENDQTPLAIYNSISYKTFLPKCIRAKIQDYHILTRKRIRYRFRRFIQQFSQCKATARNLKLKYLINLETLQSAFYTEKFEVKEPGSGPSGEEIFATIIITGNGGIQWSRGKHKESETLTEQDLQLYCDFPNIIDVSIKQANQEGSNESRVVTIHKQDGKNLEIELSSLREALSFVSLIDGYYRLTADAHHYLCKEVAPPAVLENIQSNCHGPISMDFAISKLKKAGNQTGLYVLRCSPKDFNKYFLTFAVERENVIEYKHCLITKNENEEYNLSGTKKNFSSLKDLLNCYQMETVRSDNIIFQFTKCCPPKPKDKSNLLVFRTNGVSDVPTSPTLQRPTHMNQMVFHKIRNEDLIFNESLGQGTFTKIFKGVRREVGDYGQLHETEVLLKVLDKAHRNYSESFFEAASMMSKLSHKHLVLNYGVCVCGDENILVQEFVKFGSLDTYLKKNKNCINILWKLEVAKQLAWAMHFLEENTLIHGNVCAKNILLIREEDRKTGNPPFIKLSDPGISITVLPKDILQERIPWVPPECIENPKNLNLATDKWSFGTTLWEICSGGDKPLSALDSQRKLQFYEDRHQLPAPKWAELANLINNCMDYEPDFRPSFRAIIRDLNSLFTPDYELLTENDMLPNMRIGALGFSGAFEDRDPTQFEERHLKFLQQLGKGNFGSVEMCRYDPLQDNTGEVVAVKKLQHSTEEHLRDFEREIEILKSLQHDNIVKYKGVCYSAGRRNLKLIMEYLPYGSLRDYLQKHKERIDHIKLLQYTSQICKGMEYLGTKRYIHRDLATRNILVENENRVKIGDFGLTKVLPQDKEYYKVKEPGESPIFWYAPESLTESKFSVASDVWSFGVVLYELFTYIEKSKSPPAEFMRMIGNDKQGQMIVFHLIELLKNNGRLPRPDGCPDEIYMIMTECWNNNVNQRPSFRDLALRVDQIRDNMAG

[33] = Inhibition of CK2
[34] = target: Inhibitor of nuclear factor kappa-B kinase subunit beta (Homo sapiens, UniProt O14920); test: Inhibition of IKK2
Sequence of Inhibitor of nuclear factor kappa-B kinase subunit beta (O14920 whole entry): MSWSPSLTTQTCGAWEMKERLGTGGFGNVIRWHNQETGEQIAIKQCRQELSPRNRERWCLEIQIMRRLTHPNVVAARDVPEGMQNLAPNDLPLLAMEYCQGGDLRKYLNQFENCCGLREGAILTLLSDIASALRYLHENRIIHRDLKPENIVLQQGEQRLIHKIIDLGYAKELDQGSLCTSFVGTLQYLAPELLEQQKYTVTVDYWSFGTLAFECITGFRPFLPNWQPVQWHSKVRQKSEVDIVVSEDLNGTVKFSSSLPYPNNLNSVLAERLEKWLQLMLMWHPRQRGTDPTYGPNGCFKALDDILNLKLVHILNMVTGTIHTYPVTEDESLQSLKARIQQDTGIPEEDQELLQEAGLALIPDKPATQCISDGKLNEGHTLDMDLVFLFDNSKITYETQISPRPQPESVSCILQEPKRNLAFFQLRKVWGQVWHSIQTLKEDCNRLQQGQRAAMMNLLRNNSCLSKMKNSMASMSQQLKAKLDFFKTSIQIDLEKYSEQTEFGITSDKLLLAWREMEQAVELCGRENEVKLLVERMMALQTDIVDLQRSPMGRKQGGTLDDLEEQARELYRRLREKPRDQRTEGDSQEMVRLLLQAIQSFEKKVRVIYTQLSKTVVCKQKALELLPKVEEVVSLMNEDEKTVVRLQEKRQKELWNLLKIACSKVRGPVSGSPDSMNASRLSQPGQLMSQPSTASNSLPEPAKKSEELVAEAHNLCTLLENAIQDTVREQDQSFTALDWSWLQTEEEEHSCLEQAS

[35] = target: Serine/threonine-protein kinase 26 (Homo sapiens, UniProt Q9P289); test: Inhibition of MST4
[36] = target: Glycogen synthase kinase-3 beta (Homo sapiens, UniProt P49841); test: Inhibition of GSK3-beta
Sequence of Glycogen synthase kinase-3 beta (P49841 whole entry): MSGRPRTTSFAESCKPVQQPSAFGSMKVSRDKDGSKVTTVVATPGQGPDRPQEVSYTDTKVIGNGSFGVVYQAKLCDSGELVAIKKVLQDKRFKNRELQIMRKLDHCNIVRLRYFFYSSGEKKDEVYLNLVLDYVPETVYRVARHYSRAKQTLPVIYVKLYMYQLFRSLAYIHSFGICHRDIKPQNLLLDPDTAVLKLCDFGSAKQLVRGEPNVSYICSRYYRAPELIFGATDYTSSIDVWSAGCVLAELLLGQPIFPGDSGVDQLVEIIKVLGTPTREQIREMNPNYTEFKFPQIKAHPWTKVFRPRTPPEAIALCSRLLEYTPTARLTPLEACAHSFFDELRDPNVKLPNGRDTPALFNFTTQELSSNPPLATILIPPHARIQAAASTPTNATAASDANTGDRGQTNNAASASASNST

[37] = target: Vascular endothelial growth factor receptor 3 (Homo sapiens, UniProt P35916); test: Inhibition of VEGFR3
Sequence of Vascular endothelial growth factor receptor 3 (P35916 whole entry): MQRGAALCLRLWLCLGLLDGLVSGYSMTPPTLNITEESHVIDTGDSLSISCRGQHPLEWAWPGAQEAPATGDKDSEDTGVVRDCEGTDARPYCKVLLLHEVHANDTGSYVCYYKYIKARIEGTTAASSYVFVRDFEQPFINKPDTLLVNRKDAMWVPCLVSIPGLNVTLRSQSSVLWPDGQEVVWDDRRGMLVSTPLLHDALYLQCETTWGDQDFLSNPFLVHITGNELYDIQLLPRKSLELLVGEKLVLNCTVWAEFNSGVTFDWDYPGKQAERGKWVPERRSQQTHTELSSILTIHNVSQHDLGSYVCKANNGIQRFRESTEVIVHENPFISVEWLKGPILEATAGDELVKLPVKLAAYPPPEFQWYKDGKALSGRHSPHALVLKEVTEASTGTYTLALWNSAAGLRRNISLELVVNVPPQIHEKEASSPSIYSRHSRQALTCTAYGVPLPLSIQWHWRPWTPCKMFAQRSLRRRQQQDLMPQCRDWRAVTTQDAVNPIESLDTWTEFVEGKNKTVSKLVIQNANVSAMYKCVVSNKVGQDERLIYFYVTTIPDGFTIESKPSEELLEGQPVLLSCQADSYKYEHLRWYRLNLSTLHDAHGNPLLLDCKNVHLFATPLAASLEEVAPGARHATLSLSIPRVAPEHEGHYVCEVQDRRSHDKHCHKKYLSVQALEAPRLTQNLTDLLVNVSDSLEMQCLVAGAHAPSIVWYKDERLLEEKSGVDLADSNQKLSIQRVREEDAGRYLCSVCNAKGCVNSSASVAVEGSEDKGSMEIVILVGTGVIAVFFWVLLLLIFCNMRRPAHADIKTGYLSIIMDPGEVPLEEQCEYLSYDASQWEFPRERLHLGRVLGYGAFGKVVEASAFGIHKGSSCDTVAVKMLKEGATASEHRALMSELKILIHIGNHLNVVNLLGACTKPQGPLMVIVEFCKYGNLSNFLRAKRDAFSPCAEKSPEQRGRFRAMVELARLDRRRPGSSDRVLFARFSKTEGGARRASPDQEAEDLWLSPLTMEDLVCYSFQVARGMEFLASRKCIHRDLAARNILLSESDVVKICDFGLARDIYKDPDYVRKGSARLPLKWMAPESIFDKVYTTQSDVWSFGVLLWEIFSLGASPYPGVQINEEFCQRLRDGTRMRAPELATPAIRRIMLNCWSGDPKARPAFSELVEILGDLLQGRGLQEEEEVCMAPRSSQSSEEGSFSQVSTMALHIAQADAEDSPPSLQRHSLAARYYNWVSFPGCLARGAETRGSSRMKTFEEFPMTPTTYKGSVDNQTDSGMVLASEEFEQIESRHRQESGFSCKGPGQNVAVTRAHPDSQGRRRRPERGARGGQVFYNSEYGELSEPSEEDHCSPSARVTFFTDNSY

Insulin receptor = Insulin receptor (Homo sapiens, UniProt P06213); test: Inhibition of IR
[38] = target: Cyclin-dependent kinase 2/cyclin E1 (Homo sapiens, UniProt P24941); test: Inhibition of CDK2/cyclin E; assay type: protein-complex assay
[39] = target: Hepatocyte growth factor receptor (Homo sapiens, UniProt P08581); test: Inhibition of MET

IC50 [1]: > 10 µM
IC50 [2]: > 10 µM
IC50 [4]: > 10 µM
AUC(0-inf) [5]: 2.38 µM·h
IC50 [6]: > 10 µM
Papp [7]: 5.79 ×10⁻⁶ cm/s
bioavailability [8]: 52%
IC50 (K562): 0.06 µM
IC50 [9]: > 10 µM
half-life [10]: 1.4 h
Vd [11]: 2.49 L/kg
IC50 (Aurora kinase B): > 10 µM
IC50 (MDA-MB-468): 0.041 µM
IC50 (HCT-116): 0.032 µM
IC50 [12]: > 10 µM
CLint scaled at 1 µM [13]: 16.5 mL/min/kg
IC50 (Aurora kinase A): > 10 µM
IC50 [16]: > 10 µM
IC50 [17]: > 10 µM
IC50 [18]: > 10 µM
IC50 [19]: > 10 µM
clearance [20]: 66.4 mL/min/kg
solubility [21]: 163 µM (≈ 81.7 µg/mL)
Cmax [23]: 760 nM
IC50 [24]: > 10 µM
IC50 [25]: > 10 µM
IC50 [26]: > 10 µM
IC50 [27]: > 10 µM
IC50 (A2780 [28]): 0.037 µM
IC50 [29]: > 10 µM
IC50 [30]: > 10 µM
IC50 [31]: > 10 µM
IC50 [32]: > 10 µM
IC50 [33]: 0.42 µM
IC50 [34]: > 10 µM
IC50 [35]: > 10 µM
IC50 [36]: > 10 µM
IC50 [37]: > 10 µM
IC50 (Insulin receptor): > 10 µM
IC50 [38]: > 10 µM
IC50 [39]: > 10 µM
Compound: CN1CCN(c2ccc(OC(F)(F)F)c(Nc3nccc(-c4cc5c(n4C)CCNC5=O)n3)c2)CC1
Activity (A2780 [3]): Active
Activity (A2780 [14]): Dose-dependent effect
Activity (A2780 [15]): Active
Activity (A2780 [22]): Active
